# Results collected from several papers.
# Target: Homeodomain-interacting protein kinase 2 (HIPK2, Homo sapiens, UniProt Q9H2X6)
SMILES,read-out,mode,method,concentration,endpoint,result
Nc1ncnc2occ(-c3ccc(NC(=O)Nc4cc(C(F)(F)F)ccc4F)cc3)c12,cell-free assay,inhibitor,,20 µM,remaining signal,0.05%
CNC(=O)Nc1ccc2c(c1)[C@@]1(CC2)OC(=O)N(CC(=O)N(Cc2ccc(F)cc2)[C@@H](C)C(F)(F)F)C1=O,cell-free assay,,competition with immobilised ligand,1 µM,remaining binding,78%
COc1cc2ncnc(Nc3ccc(Oc4ccccc4)c(C)c3C)c2cc1OC,enzyme activity,inhibitor,,1 µM,inhibition,1%
O=C(O)c1ccc2c(c1)nc(NCc1ccccc1)c1ncncc12,enzyme activity,inhibitor,radiometric,1 µM,remaining activity,39%
COc1cc(-c2cc(-c3ccc(N4CCNCC4)cc3)cnc2C)cc(OC)c1OC,enzyme activity,inhibitor,,0.1 µM,inhibition,1%
CNC(=O)Nc1ccc2c(c1)CC[C@@]21OC(=O)N(CC(=O)N(Cc2ccc(F)cc2)[C@@H](C)C(F)(F)F)C1=O,cell-free assay,,competition with immobilised ligand,1 µM,remaining binding,95%
COc1cc2nccc(Oc3ccc(NC(=O)c4c5n(n(-c6ccc(F)cc6)c4=O)CCCC5)cc3)c2cc1OC,enzyme activity,inhibitor,,0.1 µM,inhibition,10%
CN(c1ncccc1CNc1nc(Nc2ccc3c(c2)CC(=O)N3)ncc1C(F)(F)F)S(C)(=O)=O,enzyme activity,inhibitor,,1 µM,inhibition,85.7%
C[C@H](c1cccc(C#N)c1)n1cc(Cl)cc(C(N)=O)c1=N,cell-free assay,,competition with immobilised ligand,1 µM,remaining binding,100%
COc1cccc(Nc2nc3cc(C(=O)O)ccc3c3cnccc23)c1,enzyme activity,inhibitor,radiometric,1 µM,remaining activity,2%
Cc1ccc(Nc2nccc(N(C)c3ccc4c(C)n(C)nc4c3)n2)cc1S(N)(=O)=O,enzyme activity,inhibitor,,0.3 µM,inhibition,7%
O=C1Nc2ccc(Cl)cc2C1=Cc1cc(Cl)c(O)c(Cl)c1,cell-free assay,,,0.5 µM,remaining signal,122%
COc1cc(-c2cn(C3CCc4c(F)cccc4N(CC(F)(F)F)C3=O)nn2)ccc1-n1cnc(C)c1 (stereo not drawn),cell-free assay,,competition with immobilised ligand,1 µM,remaining binding,100%
O=C(O)c1ccc2c(c1)nc(NCCc1cccc(F)c1)c1ccncc12,enzyme activity,inhibitor,radiometric,1 µM,remaining activity,4%
CCOc1cc(-c2nncn2C)ccc1Nc1ncc2cc(C)nc(NCC(C)(C)C)c2n1,enzyme activity,inhibitor,FRET,1 µM,inhibition,< 15%
Cc1ccc(NC(=O)c2ccc(CN3CCN(C)CC3)cc2)cc1Nc1nc(-c2cccnc2)cs1,cell-free assay,,,0.5 µM,remaining signal,90.8%
O=C(O)c1ccc2c(c1)nc(NCc1ccccc1)c1ccncc12,enzyme activity,inhibitor,radiometric,1 µM,remaining activity,51%
CN1CCN(c2cnc3c(C4CCN(C(=O)c5ccc(OC(F)(F)F)cc5N)CC4)ncnc3c2)CC1,cell-free assay,,competition with immobilised ligand,1 µM,remaining binding,100%
O=C(O)c1ccc2c(c1)nc(NCCc1cccc(Cl)c1)c1ncncc12,enzyme activity,inhibitor,radiometric,1 µM,remaining activity,36%
COc1cccc(CNC(=O)c2nc3scc(COCc4ccc(C(=O)O)cc4)c3c(=O)[nH]2)c1,cell-free assay,,competition with immobilised ligand,1 µM,remaining binding,72.9%
CCN(CC)CCNC(=O)c1c(C)[nH]c(/C=C2\C(=O)Nc3ccc(F)cc32)c1C,enzyme activity,inhibitor,,10 µM,inhibition,89%
O=C(O)c1ccc2c(c1)nc(Nc1ccc3ccccc3c1)c1ncncc12,enzyme activity,inhibitor,radiometric,1 µM,remaining activity,-3%
O=C(Nc1ccc(Oc2ccc(F)cc2)cc1)N1CCc2ncccc2[C@H]1c1ccc(F)cc1,cell-free assay,,competition with immobilised ligand,1 µM,remaining binding,79%
O=C(O)c1ccc2c(c1)nc(Nc1ccc(F)c(Cl)c1)c1ncncc12,enzyme activity,inhibitor,radiometric,1 µM,remaining activity,2%
Cc1nc(N2CC[C@@H](O)C2)ncc1-c1cc(C(F)(F)F)cc2[nH]ncc12,binding,,competition with immobilised ligand,1 µM,remaining binding,74%
O=C(O)c1ccc2c(c1)nc(Nc1ccccc1Cl)c1ncncc12,enzyme activity,inhibitor,radiometric,1 µM,remaining activity,3%
N#CCCc1ccc2c(c1)-c1[nH]c3ccc([N+](=O)[O-])cc3c1CC(=O)N2,cell-free assay,,,0.5 µM,remaining signal,106%
